Data: ChEMBL document CHEMBL1134268, “Synthesis and biological evaluation of tropane-like 1-[2-[bis(4-fluorophenyl)methoxy]ethyl]-4-(3-phenylpropyl)piperazine (GBR 12909) analogues” (J Med Chem, 2001)

Experiments:
Rattus norvegicus [1] = species: Rattus norvegicus; assay: Inhibition of 5-HT reuptake from whole rat brain minus cerebellum using [3H]5-HT
[2] = target: Monoamine transporters; serotonin & dopamine (Rattus norvegicus) (UniProt P31652+P23977); assay: Ratio of binding affinity against Dopamine to that of serotonin transporter; type: protein assay
Rattus norvegicus [3] = species: Rattus norvegicus; assay: Inhibition of Dopamine reuptake from rat caudate using [3H]DA; type: functional
Procedure, shortened: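 Rat caudate synaptosomes were prepared by homogenization in ice-cold 10% sucrose, and the 1000g supernatant was used. Incubation was with 2 nM [3H]DA (final) in Krebs-phosphate buffer pH 7.4 containing ascorbic acid (1 mg/mL) and pargyline (50 μM), for 20 min at 25 °C. Nonspecific uptake was defined with 1 μM of a DAT inhibitor. Filtration was followed by counting of retained tritium.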

[4] = target: Sodium-dependent serotonin transporter (Rattus norvegicus, UniProt P31652); assay: Binding affinity against serotonin transporter using [125]RTI-55
[5] = target: Sodium-dependent dopamine transporter (Rattus norvegicus, UniProt P23977); assay: Binding affinity against Dopamine transporter using [125]RTI-55
[6] = target: T1, Muscarinic acetylcholine receptor M1 (Rattus norvegicus, UniProt P08482); assay: Binding affinity against Muscarinic receptor from rat brain membranes using [3H]pirenzepine
T1 sequence (P08482 whole entry): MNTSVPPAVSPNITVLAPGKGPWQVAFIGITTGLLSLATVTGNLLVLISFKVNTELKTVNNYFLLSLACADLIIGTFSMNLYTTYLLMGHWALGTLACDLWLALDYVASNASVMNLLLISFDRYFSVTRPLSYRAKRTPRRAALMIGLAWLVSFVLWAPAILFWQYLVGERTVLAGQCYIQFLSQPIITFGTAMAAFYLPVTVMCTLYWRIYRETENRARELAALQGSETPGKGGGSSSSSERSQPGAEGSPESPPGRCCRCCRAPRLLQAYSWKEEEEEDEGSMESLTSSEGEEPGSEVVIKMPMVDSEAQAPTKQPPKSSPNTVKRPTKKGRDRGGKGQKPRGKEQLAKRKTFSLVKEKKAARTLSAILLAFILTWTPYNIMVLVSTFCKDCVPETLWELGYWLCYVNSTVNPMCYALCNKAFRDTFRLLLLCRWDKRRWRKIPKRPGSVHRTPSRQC
Procedure, shortened: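 Male Sprague-Dawley rat brain P2 membranes (without cerebellum and brainstem), 300 μg protein, with 5 nM [3H]pirenzepine and 5 mM MgCl2 in 50 mM Tris-HCl pH 7.4, for 60 min at 37 °C. Nonspecific binding was defined with 10 μM QNB. Nine ligand concentrations (1 nM-10 μM or 10 nM-100 μM) were tested.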

Sodium-dependent dopamine transporter, sequence (P23977 whole entry): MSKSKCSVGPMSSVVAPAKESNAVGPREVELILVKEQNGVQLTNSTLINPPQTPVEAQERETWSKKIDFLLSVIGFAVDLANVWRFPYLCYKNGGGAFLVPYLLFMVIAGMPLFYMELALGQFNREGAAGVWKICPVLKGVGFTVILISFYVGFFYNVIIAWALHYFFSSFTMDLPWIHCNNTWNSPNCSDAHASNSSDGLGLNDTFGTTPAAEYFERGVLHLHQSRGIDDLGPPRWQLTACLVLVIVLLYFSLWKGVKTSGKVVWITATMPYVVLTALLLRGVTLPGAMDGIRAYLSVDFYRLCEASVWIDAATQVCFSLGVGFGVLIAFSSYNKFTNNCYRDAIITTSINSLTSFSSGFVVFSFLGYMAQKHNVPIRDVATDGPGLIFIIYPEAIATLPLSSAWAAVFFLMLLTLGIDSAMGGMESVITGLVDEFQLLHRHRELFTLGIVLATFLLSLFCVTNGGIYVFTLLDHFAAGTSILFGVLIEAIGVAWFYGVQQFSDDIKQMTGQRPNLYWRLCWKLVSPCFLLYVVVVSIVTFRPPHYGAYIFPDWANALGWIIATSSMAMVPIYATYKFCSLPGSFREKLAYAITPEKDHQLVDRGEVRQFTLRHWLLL
Monoamine transporters; serotonin & dopamine (Rattus norvegicus), sequence (P23977 whole entry, looked up): as the sequence (P23977 whole entry) above
Monoamine transporters; serotonin & dopamine (Rattus norvegicus), sequence (P31652 whole entry, looked up): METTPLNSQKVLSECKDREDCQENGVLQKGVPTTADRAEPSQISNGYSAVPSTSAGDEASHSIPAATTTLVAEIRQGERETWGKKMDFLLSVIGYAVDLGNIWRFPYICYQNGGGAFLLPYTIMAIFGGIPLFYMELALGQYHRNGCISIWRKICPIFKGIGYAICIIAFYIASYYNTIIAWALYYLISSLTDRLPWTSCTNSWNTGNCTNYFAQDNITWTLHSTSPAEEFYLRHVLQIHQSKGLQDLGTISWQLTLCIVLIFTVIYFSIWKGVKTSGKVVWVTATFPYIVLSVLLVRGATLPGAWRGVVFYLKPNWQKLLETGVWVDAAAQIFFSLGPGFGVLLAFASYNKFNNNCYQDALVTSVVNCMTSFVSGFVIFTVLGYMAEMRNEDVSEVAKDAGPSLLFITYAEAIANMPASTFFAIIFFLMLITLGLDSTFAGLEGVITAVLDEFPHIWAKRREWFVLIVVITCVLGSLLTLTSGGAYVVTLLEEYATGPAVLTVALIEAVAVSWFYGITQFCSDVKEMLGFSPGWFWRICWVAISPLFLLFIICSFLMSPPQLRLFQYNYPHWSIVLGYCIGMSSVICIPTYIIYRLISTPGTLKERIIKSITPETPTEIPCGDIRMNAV
Sodium-dependent serotonin transporter, sequence (P31652 whole entry): as the sequence (P31652 whole entry, looked up) above

| Structure (SMILES) | Ki (Rattus norvegicus [1]) | Ratio [2] | Ki (Rattus norvegicus [3]) | Ki [4] | Ki [5] | Ki [6] |
| --- | --- | --- | --- | --- | --- | --- |
| CN1C2CCC1CC(CC(=O)NC(c1ccc(F)cc1)c1ccc(F)cc1)C2 (stereo not drawn) | 60000 nM | 20 | 1800 nM | 69000 nM | 3400 nM | 1200 nM |
| CN1[C@@H]2CC[C@H]1C[C@@H](CCNC(c1ccc(F)cc1)c1ccc(F)cc1)C2 | 7100 nM | 111 | 160 nM | 30000 nM |  | 630 nM |
| CN1C2CCC1CC(CCNC(c1ccccc1)c1ccccc1)C2 (stereo not drawn) | 14000 nM | 11 | 1100 nM | 43000 nM | 3800 nM | 340 nM |
| CN1C2CCC1CC(=CC(=O)NC(c1ccc(F)cc1)c1ccc(F)cc1)C2 | 17000 nM | 38 | 240 nM | 19000 nM |  | 2500 nM |
| Fc1ccc(C(OCC[C@H]2C[C@H]3CC[C@@H](C2)N3CCCc2ccccc2)c2ccc(F)cc2)cc1 | 430 nM | 4 | 78 nM | 79 nM | 19000 nM | 170 nM |
| CN1[C@@H]2CC[C@H]1C[C@@H](CC(=O)NC(c1ccccc1)c1ccccc1)C2 | 100000 nM | 4 | 7900 nM | 120000 nM | 30000 nM | 1200 nM |
| Fc1ccc(C(OCCN2CCN(CCCc3ccccc3)CC2)c2ccc(F)cc2)cc1 [VANOXERINE] | 73 nM |  | 4.3 nM |  |  |  |
| c1ccc(CCCN2[C@@H]3CC[C@H]2C[C@@H](CCOC(c2ccccc2)c2ccccc2)C3)cc1 | 570 nM | 6 | 120 nM | 170 nM | 28000 nM | 78 nM |
| CN1C2CCC1CC(=CCOC(c1ccc(F)cc1)c1ccc(F)cc1)C2 | 5000 nM | 189 | 35 nM | 3600 nM | 19000 nM | 200 nM |
| CN1[C@@H]2CC[C@H]1C[C@@H](OC(c1ccccc1)c1ccccc1)C2 [BENZTROPINE] | 18500 nM |  | 130 nM |  |  |  |
| CN1C2CCC1CC(=CCOC(c1ccccc1)c1ccccc1)C2 | 8100 nM | 64 | 190 nM | 8300 nM |  | 94 nM |
| c1ccc(CCCN2CCN(CCOC(c3ccccc3)c3ccccc3)CC2)cc1 | 290 nM |  | 3.7 nM |  |  |  |
| CN1[C@@H]2CC[C@H]1C[C@@H](CCOC(c1ccccc1)c1ccccc1)C2 | 12000 nM | 54 | 260 nM | 15000 nM |  | 56 nM |
| CN1C2CCC1CC(=CC(=O)NC(c1ccccc1)c1ccccc1)C2 | 60000 nM | 34 | 880 nM | 78000 nM | 2300 nM | 1700 nM |
| CN1C2CCC1CC(CCOC(c1ccc(F)cc1)c1ccc(F)cc1)C2 (stereo not drawn) |  | 79 | 80 nM | 4100 nM | 52000 nM | 130 nM |
